This note sets out measurements from ChEMBL document CHEMBL1143349, “Novel non-peptide nociceptin/orphanin FQ receptor agonist, 1-[1-(1-Methylcyclooctyl)-4-piperidinyl]-2-[(3R)-3-piperidinyl]-1H-benzimidazole: design, synthesis, and structure-activity relationship of oral receptor occupancy in the brain for orally potent antianxiety drug” (J Med Chem, 2009).

For experiment [1], the target named is T1, Nociceptin receptor (Homo sapiens, UniProt P41146). In words: Agonist activity at human NOP receptor expressed in HEK293 cells by [35S]GTPgammaS binding. The experiment is classed as functional, cell-based.
T1 sequence (P41146 whole entry): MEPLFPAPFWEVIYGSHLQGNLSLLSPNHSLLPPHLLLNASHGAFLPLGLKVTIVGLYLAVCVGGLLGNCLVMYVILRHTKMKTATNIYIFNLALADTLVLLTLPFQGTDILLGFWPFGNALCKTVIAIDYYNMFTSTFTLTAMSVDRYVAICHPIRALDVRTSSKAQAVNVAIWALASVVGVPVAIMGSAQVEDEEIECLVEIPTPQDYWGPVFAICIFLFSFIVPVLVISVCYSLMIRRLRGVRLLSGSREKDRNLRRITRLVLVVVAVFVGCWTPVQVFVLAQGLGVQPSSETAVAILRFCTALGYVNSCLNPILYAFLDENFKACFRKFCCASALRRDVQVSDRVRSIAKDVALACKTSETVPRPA
In experiment [2] the target is T1, Nociceptin receptor. In words: Displacement of [3H]N/OFQ from human NOP receptor expressed in HEK293 cells. The experiment is classed as cell-based.
For experiment [3], the target named is T2, Mu-type opioid receptor (Homo sapiens, UniProt P35372). Put plainly: Displacement of [3H]DAMGO from human mu opioid receptor expressed in CHOK1 cells. The experiment is classed as cell-based, CHO-K1. (In general: In a radioligand displacement assay an active substance lowers the binding of a labelled ligand.)
T2 sequence (P35372 whole entry): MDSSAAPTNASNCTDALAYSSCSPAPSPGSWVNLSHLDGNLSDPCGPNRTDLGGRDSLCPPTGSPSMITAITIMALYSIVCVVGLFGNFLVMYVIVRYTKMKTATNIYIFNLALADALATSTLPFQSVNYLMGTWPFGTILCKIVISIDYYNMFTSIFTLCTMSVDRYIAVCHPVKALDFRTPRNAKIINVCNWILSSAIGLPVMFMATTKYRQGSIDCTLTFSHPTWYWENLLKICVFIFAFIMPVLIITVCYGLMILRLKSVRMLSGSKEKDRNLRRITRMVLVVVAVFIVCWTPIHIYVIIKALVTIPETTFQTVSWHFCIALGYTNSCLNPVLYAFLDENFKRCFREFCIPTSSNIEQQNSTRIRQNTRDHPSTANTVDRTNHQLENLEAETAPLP
Experiment [4] has as its target T2, Mu-type opioid receptor. In words: Agonist activity at human mu opioid receptor expressed in CHOK1 cells by [35S]GTPgammaS binding. The experiment is classed as functional, cell-based, CHO-K1. (In general: GTPγS resists hydrolysis and so accumulates on activated G proteins.)
The test system of experiment [5] is Mus musculus. In words: Ex vivo receptor occupancy of NOP receptor in ddY mouse brain at 10 mg/kg, po after 1 hr by [3H]N/OFQ binding assay. The experiment is classed as functional. An outline of the steps: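 Male ddY mice (5-6 week), water-deprived 24 h, dosed orally at 10 mg/kg in 0.1% methylcellulose. Brain removed 1 h later; cerebellum and medulla discarded, membranes prepared at 4 °C. Membranes (160 µg protein) incubated with 0.3 nM [3H]N/OFQ, 30 min, 25 °C; filtration read-out. Nonspecific binding with 1 µM N/OFQ. Occupancy is inhibition of specific binding versus vehicle-treated mice, three mice, mean ± SEM.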

In experiment [6] the target is T3, Kappa-type opioid receptor (Homo sapiens, UniProt P41145). Put plainly: Displacement of [3H]enadoline from human kappa opioid receptor expressed in HEK293 cells. The experiment is classed as cell-based.
T3 sequence (P41145 whole entry): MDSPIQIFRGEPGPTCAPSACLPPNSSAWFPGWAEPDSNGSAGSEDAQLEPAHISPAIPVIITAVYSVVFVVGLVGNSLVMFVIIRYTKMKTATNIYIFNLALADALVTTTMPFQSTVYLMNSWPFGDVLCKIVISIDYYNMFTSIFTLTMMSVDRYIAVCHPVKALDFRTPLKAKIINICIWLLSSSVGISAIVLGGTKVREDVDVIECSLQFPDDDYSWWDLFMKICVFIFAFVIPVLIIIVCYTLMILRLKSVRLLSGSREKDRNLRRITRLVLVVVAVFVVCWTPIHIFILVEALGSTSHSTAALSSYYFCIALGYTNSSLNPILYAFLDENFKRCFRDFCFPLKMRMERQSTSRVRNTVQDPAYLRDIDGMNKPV
In experiment [7] the target is T4, Delta-type opioid receptor (Homo sapiens, UniProt P41143). Put plainly: Displacement of [3H]DPDPE from human delta opioid receptor expressed in CHOK1 cells. The experiment is classed as cell-based, CHO-K1.
T4 sequence (P41143 whole entry): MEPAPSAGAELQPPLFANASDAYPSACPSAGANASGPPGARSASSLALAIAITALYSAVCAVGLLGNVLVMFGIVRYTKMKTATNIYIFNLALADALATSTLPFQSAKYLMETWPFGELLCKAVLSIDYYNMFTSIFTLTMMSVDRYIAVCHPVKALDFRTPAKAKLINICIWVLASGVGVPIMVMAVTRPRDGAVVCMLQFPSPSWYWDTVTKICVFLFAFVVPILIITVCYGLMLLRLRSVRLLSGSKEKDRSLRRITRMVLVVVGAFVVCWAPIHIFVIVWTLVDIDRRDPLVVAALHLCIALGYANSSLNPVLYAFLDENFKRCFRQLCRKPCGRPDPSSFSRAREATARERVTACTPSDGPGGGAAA
Experiment [8] concerns the target T3, Kappa-type opioid receptor. Put plainly: Agonist activity at human kappa opioid receptor expressed in HEK293 cells by [35S]GTPgammaS binding. The experiment is classed as functional, cell-based.
The target in experiment [9] is T4, Delta-type opioid receptor. Put plainly: Agonist activity at human delta opioid receptor expressed in CHOK1 cells by [35S]GTPgammaS binding. The experiment is classed as functional, cell-based, CHO-K1.
Experiment [10] addresses T4, Delta-type opioid receptor. Put plainly: Displacement of [3H]DPDPE from human delta opioid receptor expressed in CHOK1 cells at 1 uM. The experiment is classed as cell-based. The settings on record: CHO-K1.

What is called EC50 is the concentration at which the effect is half-maximal. Usually Ki stands for a measure of affinity in units of concentration, obtained from inhibition or displacement. Low readings indicate higher affinity, high ones lower affinity.

In the case of `CC1(N2CCC(n3c(-c4cc5ccccc5o4)nc4ccccc43)CC2)CCCCCCC1`, the figures for the EC50 in [1] and in experiment [4] were 3.1 nM and 3670 nM, respectively. Further, the Ki is 0.53 nM in experiment [2] and 102 nM in experiment [3]. Moreover, the Activity in experiment [5] was determined as 34%.
Turning to `CC1(N2CCC(n3c([C@@H]4CCCNC4)nc4ccccc43)CC2)CCCCCCC1`, the results for the Ki in experiment [6] and in experiment [7] were 23.1 nM and over 667 nM, respectively. For the same compound, the EC50 in experiment [8] was determined as 80 nM; in experiment [9], 4700 nM. For the same compound, the Activity in experiment [5] worked out at 53%.
As for `CC1CN(c2nc3ccccc3n2C2CCN(C3(C)CCCCCCC3)CC2)CC(C)N1` (configuration not stated), the Ki in experiment [3] was found to be 21 nM; in experiment [6], 15 nM. Moreover, the EC50 in experiment [4] was 193 nM; in [8], 18 nM. In [10], the Activity came out at 29%.
On to `CC1(N2CCC(n3c([C@H]4CCCNC4)nc4ccccc43)CC2)CCCCCCC1`, for which the results for the Ki in experiment [6] and in experiment [7] were 9.2 nM and 168 nM, respectively. The EC50 in experiment [8] amounted to 8.4 nM; in [9] it was 514 nM.
On to `CC1(N2CCC(n3c(-c4cccc(OCCO)c4)nc4ccccc43)CC2)CCCCCCC1`, for which the EC50 in experiment [1] was 2.6 nM; in experiment [4], over 393 nM; in experiment [8] it was 48 nM. Further, the Ki in [2] is 0.3 nM; in [3] it was 11 nM; in experiment [6], 43 nM; in [7] it was 9.5 nM. Moreover, in experiment [5], the Activity worked out at 38%.
Take `CC1(N2CCC(n3c(-c4cccc(S(C)(=O)=O)c4)nc4ccccc43)CC2)CCCCCCC1`: the EC50 worked out at 1.6 nM in experiment [1] and 288 nM in experiment [4]. Besides, the figures for the Ki in experiment [2] and in experiment [3] were 0.15 nM and 6.3 nM, respectively. In addition, the Activity in experiment [5] is given as 34%.
As for `CC1(N2CCC(n3c(-c4cccc(C(F)(F)F)c4)nc4ccccc43)CC2)CCCCCCC1`, the EC50 stood at 5.7 nM in experiment [1], 10000 nM in experiment [4] and 1580 nM in experiment [8]. Further, the Ki in experiment [2] was 0.63 nM; in experiment [3], 65 nM; in [6] it was 352 nM; in experiment [7], 58 nM. Also, the Activity in experiment [5] is 3.2%.
`CC1(N2CCC(n3c(-c4ccc(F)c(Cl)c4)nc4ccccc43)CC2)CCCCCCC1`: the Ki in experiment [3] came to 45 nM. Besides, the midpoint of the response in [4], the EC50, lay at 759 nM. In experiment [5], the Activity was 31%.
Take `CC1(N2CCC(n3c(-c4cccc(CN)c4)nc4ccccc43)CC2)CCCCCCC1`: the Ki was 20 nM in experiment [3], 72 nM in experiment [6] and 140 nM in [7]. Further, the EC50 in [4] worked out at 340 nM; in [8], 154 nM. Moreover, in [5], the Activity is recorded as 30%.
For `CC1(N2CCC(n3cnc4ccccc43)CC2)CCCCCCC1`, affinity in [3] was put at a Ki of 11 nM.
As to `CN1CCC[C@@H](c2nc3ccccc3n2C2CCN(C3(C)CCCCCCC3)CC2)C1`, the EC50 in experiment [1] turned out to be 1.4 nM; in [4], 67 nM; in experiment [8], 70 nM; in experiment [9], 2190 nM. For the same compound, the Ki was 0.2 nM in [2], 3.7 nM in experiment [3], 25 nM in [6] and over 500 nM in experiment [7]. In experiment [5], the Activity is listed as 61%.
On to `CC1(N2CCC(n3c(-c4ccc5cc[nH]c5c4)nc4ccccc43)CC2)CCCCCCC1`, for which the figures for the EC50 in experiment [1] and in [4] were 13 nM and 8630 nM, respectively. For the same compound, the Ki worked out at 1.7 nM in experiment [2] and 151 nM in [3]. In addition, the Activity in experiment [5] is recorded as -10%.
In the case of `CN1CCC[C@H](c2nc3ccccc3n2C2CCN(C3(C)CCCCCCC3)CC2)C1`, the EC50 in experiment [1] was 1.6 nM; in experiment [4], 71 nM; in experiment [8], 13 nM; in experiment [9], 389 nM. The Ki came out at 0.24 nM in experiment [2], 11 nM in experiment [3], 10 nM in experiment [6] and 110 nM in experiment [7].
